Here are results for four molecules from ChEMBL document CHEMBL1649390, “New (RS)-benzoxazepin-purines with antitumour activity: The chiral switch from (RS)-2,6-dichloro-9-[1-(p-nitrobenzenesulfonyl)-1,2,3,5-tetrahydro-4,1-benzoxazepin-3-yl]-9H-purine” (Eur J Med Chem, 2011).

A short description of data set [1]: Cell cycle arrest in human MCF10A cells assessed as accumulation at G0/G1 phase after 48 hrs using propidium iodide staining by flow cytometry (reference value: 65.70 +/- 1.14 %). The data set is classed as ADME, cell-based. The settings on record: mcf-10a. A general note: In flow cytometry, cells or beads pass a laser one at a time.
In data set [2] the test system is MCF7. The experiment in a line: Cytotoxicity against human MCF7 cells expressing wild type p53 and ras mutant […]. The data set is classed as functional, cell-based.
The nature of data set [3]: Cell cycle arrest in human MCF10A cells assessed as accumulation at G2/M phase after 48 hrs using propidium iodide staining by flow cytometry (reference value: 12.55 +/- 0.68 %). Type of data set: ADME, cell-based. As to conditions: mcf-10a.
In data set [4] the test system is MDA-MB-231. The data set can be described thus: Cytotoxicity against human MDA-MB-231 cells expressing high level of p53 […]. Type of data set: functional, cell-based.
A short description of data set [5]: Cell cycle arrest in human MCF10A cells assessed as accumulation at S phase after 48 hrs using propidium iodide staining by flow cytometry (reference value: 21.78 +/- 0.46 %). Type of data set: ADME, cell-based. As to conditions: mcf-10a.
Data set [6] has as its system MDA-MB-231. The data set can be described thus: Cell cycle arrest in human MDA-MB-231 cells assessed as accumulation at G0/G1 phase after 48 hrs using propidium iodide staining by flow cytometry (reference value: 42.06 +/- 0.01 %). The data set is classed as functional.
The test system of data set [7] is MCF7. The data set can be described thus: Induction of apoptosis in human MCF7 cells assessed as viable cells at IC50 concentration after 48 hrs using V-FITC and propidium iodide staining by flow cytometry (reference value: 86.26 +/- 7.25 %).
In data set [8] the test system is MDA-MB-231. The experiment in a line: Cell cycle arrest in human MDA-MB-231 cells assessed as accumulation at S phase after 48 hrs using propidium iodide staining by flow cytometry (reference value: 26.35 +/- 0.03 %). The data set is classed as functional.
Data set [9] deals with MDA-MB-231. The experiment in a line: Cell cycle arrest in human MDA-MB-231 cells assessed as accumulation at G2/M phase after 48 hrs using propidium iodide staining by flow cytometry (reference value: 31.59 +/- 0.03 %). Type of data set: functional.
The test system of data set [10] is MCF7. The experiment in a line: Induction of apoptosis in human MCF7 cells assessed as late apoptotic cells at IC50 concentration after 24 hrs using V-FITC and propidium iodide staining by flow cytometry (reference value: 1.11 +/- 0.24 %). Type of data set: functional.
Data set [11] deals with MCF7. The data set can be described thus: Induction of apoptosis in human MCF7 cells assessed as cell viability at IC50 concentration after 24 hrs using V-FITC and propidium iodide staining by flow cytometry (reference value: 90.42 +/- 0.63 %). The data set is classed as functional.
In data set [12] the test system is MCF7. The data set can be described thus: Induction of apoptosis in human MCF7 cells assessed as late apoptotic cells at IC50 concentration after 24 hrs using V-FITC and propidium iodide staining by flow cytometry (reference value: 0.03 +/- 0.01 %). The data set is classed as functional.
Data set [13] deals with MCF7. The experiment in a line: Induction of apoptosis in human MCF7 cells assessed as necrotic cells at IC50 concentration after 48 hrs using V-FITC and propidium iodide staining by flow cytometry (reference value: 12.61 +/- 7.50 %). The data set is classed as functional.
The subject of data set [14] is MCF7. The experiment in a line: Cell cycle arrest in human MCF7 cells assessed as accumulation at G0/G1 phase after 48 hrs using propidium iodide staining by flow cytometry (reference value: 89.88 +/- 1.73 %). Type of data set: functional.
The subject of data set [15] is MCF7. The experiment in a line: Cell cycle arrest in human MCF7 cells assessed as accumulation at S phase after 48 hrs using propidium iodide staining by flow cytometry (reference value: 8.55 +/- 0.40 %). Type of data set: functional.
For data set [16], the system named is MCF7. The data set can be described thus: Induction of apoptosis in human MCF7 cells assessed as necrotic cells at IC50 concentration after 24 hrs using V-FITC and propidium iodide staining by flow cytometry (reference value: 9.55 +/- 0.21 %). The data set is classed as functional.
The subject of data set [17] is MCF7. The data set can be described thus: Induction of apoptosis in human MCF7 cells assessed as early apoptotic cells at IC50 concentration after 48 hrs using V-FITC and propidium iodide staining by flow cytometry relative to control. Type of data set: functional.
Data set [18] relates to MCF7. The experiment in a line: Induction of apoptosis in human MCF7 cells assessed as early apoptotic cells at IC50 concentration after 24 hrs using V-FITC and propidium iodide staining by flow cytometry relative to control. Type of data set: functional.
Data set [19] has as its system MCF7. The data set can be described thus: Cell cycle arrest in human MCF7 cells assessed as accumulation at G2/M phase after 48 hrs using propidium iodide staining by flow cytometry (reference value: 1.57 +/- 2.12 %). Type of data set: functional.
A short description of data set [20]: Therapeutic index, ratio of IC50 for human MCF10A cells to IC50 for human MDA-MB-231 cells expressing high level of p53. The settings on record: MCF10A cells versus MDA-MB-231 cells (high level of p53), read-out: Ratio IC50. Type of data set: cell-based. An outline of the steps:
(§1)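 Ratio of IC50 in non-tumour MCF-10A to IC50 in the tumour line, both from the SRB growth assay described for cytotoxicity.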

The test system of data set [21] is Mus musculus. The experiment in a line: Acute toxicity in BALB/c mouse assessed as mortality up to 200 mg/kg, ip after 2 weeks. Type of data set: organism-based. As to conditions: in vivo, 336 h. Set-up: dose 200 mg/kg, route intraperitoneal. The gist of the method:
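Six-week-old female BALB/c mice (about 20 g) were given a single i.p. bolus at 50, 75, 100, 150 and 200 mg/kg (n = 25), dissolved in 0.25 mL of 0.9% NaCl/DMSO. Vehicle controls received saline or DMSO alone. Mice were weighed and scored twice weekly for 2 weeks for systemic toxicity (listlessness, weight loss) and local toxicity (alopecia, skin reaction, leg motility).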

A short description of data set [22]: Therapeutic index, ratio of IC50 for human MCF10A cells to IC50 for human MCF7 cells expressing wild type p53 and ras mutant. The settings on record: MCF10A cells versus MCF7 cells (wild type p53, ras mutant), read-out: Ratio IC50. Type of data set: cell-based. An outline of the steps:
as §1

The subject of data set [23] is Mus musculus. The experiment in a line: Acute toxicity in BALB/c mouse assessed as mortality up to 50 mg/kg, po after 2 weeks. Set-up: dose 50 mg/kg, route oral. Type of data set: organism-based. As to conditions: in vivo, 336 h. An outline of the steps: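 Female BALB/c mice, six weeks old (about 20 g), were dosed once by gavage at 0.05, 0.5, 5 and 50 mg/kg (n = 25) in 0.25 mL of 0.9% NaCl/DMSO. Controls received saline or DMSO alone. Body weight and signs of systemic toxicity (listlessness, weight loss) and local toxicity (alopecia, skin reaction, leg motility) were checked twice weekly over 2 weeks.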

Data set [24] can be described thus: Cytotoxicity against human MCF10A cells […] by SRB assay. The data set is classed as cell-based. The settings on record: MCF-10A.

As for `O=[N+]([O-])c1ccc(S(=O)(=O)N2C[C@H](n3cnc4c(Cl)nc(Cl)nc43)OCc3ccccc32)cc1`, the Activity in [1] is recorded as 65.33%; in data set [3] it was 12.68%; in data set [5] it was 22%; in the data set on MDA-MB-231 [6], 50.78%; in the data set on MDA-MB-231 [8], 2.98%; with MDA-MB-231 [9], 46.24%. For the same molecule, the Activity with MCF7 [10] is 10.51%; with MCF7 [11] it was 88.56%; in the data set with MCF7 [12], 0.51%; with MCF7 [13], 2.94%; with MCF7 [14], 87.22%; in the data set with MCF7 [15], 11.06%. Further, the Activity with MCF7 [16] turned out to be 10.23%; with MCF7 [17] it was 41.99%; in the data set on MCF7 [18] it was 0.68%; in the data set on MCF7 [19], 1.22%. Further, the IC50 (as a rule, the concentration needed to halve the response being measured) worked out at 190 nM in the data set with MCF7 [2] and 110 nM with MDA-MB-231 [4]. Further, in the data set with MCF7 [7], the viability (commonly a per cent measure of how many cells are alive, often set against a control) is 44.55%.

For the molecule `O=[N+]([O-])c1ccc(S(=O)(=O)N2C[C@@H](n3cnc4c(Cl)nc(Cl)nc43)OCc3ccccc32)cc1`, the Activity was 64.22% in data set [1]; 10.76% in [3]; 25.02% in data set [5]; 39.97% in the data set with MDA-MB-231 [6]; 29.37% with MDA-MB-231 [8]; 30.67% in the data set on MDA-MB-231 [9]. Further, the Activity with MCF7 [10] is given as 5.35%; in the data set with MCF7 [11], 89.36%; in the data set with MCF7 [12] it was 0.34%; in the data set on MCF7 [13] it was 1.84%; in the data set on MCF7 [14] it was 89.02%; with MCF7 [15], 7.88%. The Activity is 10.37% with MCF7 [16], 28.82% in the data set on MCF7 [17], 0.1% with MCF7 [18] and 3.1% in the data set on MCF7 [19]. Moreover, the IC50 in the data set on MCF7 [2] stood at 100 nM; in the data set with MDA-MB-231 [4], 110 nM. In addition, the viability in the data set on MCF7 [7] was determined as 63.98%.

For `O=[N+]([O-])c1ccc(S(=O)(=O)N2CC(n3cnc4c(Cl)nc(Cl)nc43)OCc3ccccc32)cc1` (racemic), the selectivity ratio in [20] is 11; in [22] it was 5.14. Further, the Activity result in the data set on Mus musculus [21] is listed as “Non-toxic”; in [1], 65.94%; in the data set on Mus musculus [23] it was “Non-toxic”; in data set [3] it was 11.92%; in data set [5], 22.14%; in the data set on MDA-MB-231 [6] it was 45.4%. Also, the Activity in the data set with MDA-MB-231 [8] amounted to 29.36%; in the data set on MDA-MB-231 [9], 25.4%; with MCF7 [10] it was 13.84%; in the data set on MCF7 [11] it was 94.16%; in the data set on MCF7 [12], 0.23%; in the data set on MCF7 [13], 16.13%. The Activity in the data set with MCF7 [14] stood at 87.2%; with MCF7 [15], 8.55%; in the data set on MCF7 [16], 4.93%; with MCF7 [17], 23.38%; with MCF7 [18], 0.66%; in the data set on MCF7 [19] it was 1.57%. Besides, the IC50 in the data set with MCF7 [2] was 355 nM; in the data set with MDA-MB-231 [4], 166 nM; in [24] it was 1820 nM. The viability in the data set with MCF7 [7] was 46.65%.

With `O=[N+]([O-])c1ccccc1S(=O)(=O)N1CC(n2cnc3c(I)nc(Cl)nc32)OCc2ccccc21` (racemic), the selectivity ratio was 1.37 in [20] and 0.57 in data set [22]. The Activity in [1] is reported as 66.69%; in [3] it was 11.34%; in [5], 21.98%; in the data set with MDA-MB-231 [6] it was 40.38%; in the data set on MDA-MB-231 [8], 28.82%; with MDA-MB-231 [9], 30.3%. Also, the Activity is listed as 9.33% in the data set on MCF7 [10]; 92.22% in the data set with MCF7 [11]; 0.08% in the data set with MCF7 [12]; 8.08% with MCF7 [13]; 84.1% in the data set on MCF7 [14]; 9.53% in the data set with MCF7 [15]. For the same molecule, the Activity with MCF7 [16] was 7.69%; with MCF7 [17] it was 24.27%; with MCF7 [18], 0%; in the data set with MCF7 [19], 6.38%. Besides, the IC50 with MCF7 [2] was 610 nM; with MDA-MB-231 [4], 256 nM; in data set [24], 351 nM. In addition, in the data set with MCF7 [7], the viability was 58.32%.
